Each block holds one molecule with its values, some of them ahead of it. Activity calls are given as the source filed them. The rule behind the calls is not given here.
How the values were obtained:
KB [1] = experiment: Cytotoxicity against human KB cells after 72 hrs by sulforhodamine B and MTT assay; format: functional, cell-based
Summary of the method: (§1)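 Log-phase cells were plated overnight and exposed for 72 h to a 5-concentration gradient, in triplicate wells. SRB arm: 10% cold TCA fixation for 1 h at 4 °C, 4 mg/ml SRB in 1% acetic acid for 15 min, dye dissolved in 10 mM Tris-HCl, read at 520 nm. MTT arm: 5 mg/mL MTT for 4 h at 37 °C, SDS-isobutanol-HCl solubilisation for 12–20 h, read at 570 nm. IC50 by Logit method from at least 3 independent tests.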

MCF7 = experiment: Cytotoxicity against human MCF7 cells after 72 hrs by sulforhodamine B and MTT assay; format: functional, cell-based; settings: MCF7, 72 h; summary of the method: as §1
[2] = biological target: DNA topoisomerase 2-alpha (Homo sapiens) (UniProt P11388); experiment: Inhibition of human topoisomerase 2-mediated decatenation of kinetoplast DNA at 100 uM after 15 mins by agarose gel electrophoresis
Summary of the method: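 ATP-dependent kDNA decatenation by 1 unit Topo II in 50 mM Tris-HCl pH 7.7, 50 mM KCl, 5 mM MgCl2, 1 mM ATP, 0.5 mM DTT, 0.5 mM EDTA and BSA, run for 15 min at 37 °C. Stopped with 10% SDS, then run on 1% agarose in TAE at 4 V/cm for 1 h and stained with ethidium bromide.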

HCT-116 = experiment: Cytotoxicity against human HCT116 cells after 72 hrs by sulforhodamine B and MTT assay; format: functional, cell-based; settings: HCT-116, 72 h; summary of the method: as §1
HL-60 = experiment: Induction of apoptosis in human HL60 cells assessed as DNA fragmentation at 10 uM after 36 hrs by gel electrophoresis; format: functional, cell-based
Summary of the method: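 HL-60 cells were seeded and exposed to compound for 36 h. Harvested cells were lysed with an equal volume of 1.2% SDS, and the fragmented DNA was extracted and resolved by gel electrophoresis.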

K562 [3] = experiment: Resistance index, ratio of IC50 for adriamycin-selected multi drug-resistant human K562 cells to IC50 for human K562 cells; format: functional
Summary of the method: (§2)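 Resistance factor is the IC50 in the resistant line divided by the IC50 in the parental line. Both IC50s come from 72 h SRB/MTT growth-inhibition assays, derived by the Logit method from at least 3 independent tests.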

KB [4] = experiment: Cytotoxicity against vincristine-selected multi drug-resistant human KB cells after 72 hrs by sulforhodamine B and MTT assay; format: functional, cell-based
Summary of the method: (§3)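 Log-phase cells were seeded, preincubated (overnight for SRB, 24 h for MTT), then given a five-concentration gradient in triplicate wells for 72 h. For MTT, reagent was added for 4 h at 37 °C, solubilized in SDS-isobutanol-HCl for 12-20 h, and read at 570 nm. IC50 was derived by the Logit method from at least 3 independent tests.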

K562 [5] = experiment: Cytotoxicity against adriamycin-selected multi drug-resistant human K562 cells after 72 hrs by sulforhodamine B and MTT assay; format: functional, cell-based; settings: K562, 72 h; summary of the method: as §3
KB [6] = experiment: Resistance index, ratio of IC50 for vincristine-selected multi drug-resistant human KB cells to IC50 for human KB cells; format: functional; summary of the method: as §2
K562 [7] = experiment: Cytotoxicity against human K562 cells after 72 hrs by sulforhodamine B and MTT assay; format: functional, cell-based; settings: K562, 72 h; summary of the method: as §3

Chain of DNA topoisomerase 2-alpha (Homo sapiens) (P11388 whole entry): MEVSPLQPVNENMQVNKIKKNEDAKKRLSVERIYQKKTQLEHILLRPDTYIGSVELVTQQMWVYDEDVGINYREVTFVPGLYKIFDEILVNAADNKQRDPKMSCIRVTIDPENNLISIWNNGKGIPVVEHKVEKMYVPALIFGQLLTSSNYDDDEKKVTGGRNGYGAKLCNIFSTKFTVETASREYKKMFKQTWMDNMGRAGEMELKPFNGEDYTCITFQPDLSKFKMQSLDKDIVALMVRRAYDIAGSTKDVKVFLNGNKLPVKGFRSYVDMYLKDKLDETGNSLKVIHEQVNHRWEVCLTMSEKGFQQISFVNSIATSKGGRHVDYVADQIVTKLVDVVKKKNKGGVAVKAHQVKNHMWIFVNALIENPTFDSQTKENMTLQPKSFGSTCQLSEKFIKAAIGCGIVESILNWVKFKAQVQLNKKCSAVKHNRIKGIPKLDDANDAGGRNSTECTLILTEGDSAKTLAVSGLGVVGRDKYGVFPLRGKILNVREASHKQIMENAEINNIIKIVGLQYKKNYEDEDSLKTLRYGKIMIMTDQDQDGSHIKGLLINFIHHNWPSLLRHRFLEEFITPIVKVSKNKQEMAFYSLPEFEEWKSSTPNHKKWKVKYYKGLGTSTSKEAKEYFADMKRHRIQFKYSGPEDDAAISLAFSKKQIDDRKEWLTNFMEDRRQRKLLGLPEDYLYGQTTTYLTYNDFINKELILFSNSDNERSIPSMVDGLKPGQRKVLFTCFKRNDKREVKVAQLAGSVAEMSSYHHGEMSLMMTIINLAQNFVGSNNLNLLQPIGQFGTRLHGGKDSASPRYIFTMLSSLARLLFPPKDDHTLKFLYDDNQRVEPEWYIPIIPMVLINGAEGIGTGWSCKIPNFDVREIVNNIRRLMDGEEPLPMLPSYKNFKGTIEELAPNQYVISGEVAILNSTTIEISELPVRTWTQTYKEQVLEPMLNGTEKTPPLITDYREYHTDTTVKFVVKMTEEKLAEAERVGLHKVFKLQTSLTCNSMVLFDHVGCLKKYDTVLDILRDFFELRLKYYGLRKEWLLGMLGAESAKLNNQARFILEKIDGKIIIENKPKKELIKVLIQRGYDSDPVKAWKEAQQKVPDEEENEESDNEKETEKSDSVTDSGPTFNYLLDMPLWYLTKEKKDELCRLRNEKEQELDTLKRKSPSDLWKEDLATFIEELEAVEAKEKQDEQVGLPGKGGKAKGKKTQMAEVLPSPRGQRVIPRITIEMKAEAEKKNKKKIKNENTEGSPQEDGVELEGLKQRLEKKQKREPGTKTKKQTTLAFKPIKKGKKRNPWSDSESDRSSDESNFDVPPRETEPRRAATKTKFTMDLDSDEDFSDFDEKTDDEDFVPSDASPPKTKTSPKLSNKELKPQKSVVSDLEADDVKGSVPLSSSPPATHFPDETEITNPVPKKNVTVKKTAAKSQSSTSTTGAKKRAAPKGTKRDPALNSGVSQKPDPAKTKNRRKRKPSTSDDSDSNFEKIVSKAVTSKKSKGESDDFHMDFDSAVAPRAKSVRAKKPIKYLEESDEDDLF

inhibition [2]: inactive
Compound: COC[C@H]1O[C@@H](Oc2c3c(c(-c4ccc5c(c4)OCO5)c4cc(OC)c(OC)cc24)C(=O)OC3)[C@H](O)[C@@H](O)[C@H]1O
IC50 (KB [1]): 4100 nM | IC50 (MCF7): > 10000 nM | IC50 (HCT-116): > 10000 nM

Compound: COc1cc2c(O[C@@H]3O[C@H](CO)[C@H](O)[C@H](O)[C@H]3O)c3c(c(-c4ccc5c(c4)OCO5)c2cc1OC)C(=O)OC3
IC50 (KB [1]): 4890 nM | IC50 (MCF7): 4110 nM | inhibition [2]: inactive | IC50 (HCT-116): > 10000 nM

Compound: COc1cc2c(O[C@H]3O[C@@H](C)[C@@H](O)[C@@H](O)[C@@H]3O)c3c(c(-c4ccc5c(c4)OCO5)c2cc1OC)C(=O)OC3 [PATENTIFLORIN B]
Activity (HL-60): Active | IC50 (KB [1]): > 10000 nM | IC50 (MCF7): 1420 nM | inhibition [2]: inactive | IC50 (HCT-116): > 10000 nM

inhibition [2]: Active
Compound: COc1cc2c(O)c3c(c(-c4ccc5c(c4)OCO5)c2cc1OC)C(=O)OC3 [DIPHYLLIN]
Ratio IC50 (K562 [3]): 14.1 | IC50 (KB [1]): 780 nM | IC50 (KB [4]): 3150 nM | IC50 (K562 [5]): 23.5 µM | IC50 (MCF7): 540 nM | Ratio IC50 (KB [6]): 4 | IC50 (K562 [7]): 1670 nM | IC50 (HCT-116): 3540 nM

Compound: CC[C@]1(O)C[C@H]2CN(CCc3c([nH]c4ccccc34)[C@@](C(=O)OC)(c3cc4c(cc3OC)N(C=O)[C@H]3[C@@](O)(C(=O)OC)[C@H](OC(C)=O)[C@]5(CC)C=CCN6CC[C@]43[C@@H]65)C2)C1 [VINCRISTINE]
IC50 (KB [1]): 3 nM | IC50 (KB [4]): 1610 nM | Ratio IC50 (KB [6]): 536.7

inhibition [2]: Active
Compound: COc1cc2c(O[C@@H]3O[C@H](COCc4ccccc4)[C@@H](O)[C@H](O)[C@H]3O)c3c(c(-c4ccc5c(c4)OCO5)c2cc1OC)C(=O)OC3
IC50 (KB [1]): 15 nM | IC50 (MCF7): 28 nM | IC50 (HCT-116): 36 nM

Compound: COc1cc2c(O[C@@H]3OC[C@H](O)[C@H](O)[C@H]3O)c3c(c(-c4ccc5c(c4)OCO5)c2cc1OC)C(=O)OC3 [ACUTISSIMALIGNAN A]
IC50 (KB [1]): 6880 nM | IC50 (MCF7): > 10000 nM | inhibition [2]: inactive | IC50 (HCT-116): > 10000 nM

Compound: COc1cc2c(O[C@@H]3O[C@@H]4COC(C)(C)O[C@H]4[C@H](O)[C@H]3O)c3c(c(-c4ccc5c(c4)OCO5)c2cc1OC)C(=O)OC3
IC50 (KB [1]): 10 nM | IC50 (MCF7): 53 nM | inhibition [2]: Active | IC50 (HCT-116): 43 nM

Compound: COc1cc2c(O[C@H]3O[C@@H](C)[C@@H](OC(C)=O)[C@@H](O)[C@@H]3O)c3c(c(-c4ccc5c(c4)OCO5)c2cc1OC)C(=O)OC3 [4'-O-ACETYLPATENTIFLORIN B]
IC50 (KB [1]): 140 nM | IC50 (MCF7): 110 nM | inhibition [2]: Active | IC50 (HCT-116): 270 nM
